According to ChEMBL document CHEMBL5252543, “Ester-prodrugs of ethambutol control its antibacterial activity and provide rapid screening for mycobacterial hydrolase activity” (2017):

Key:
Type in all cases: functional
Conditions in all cases: 72 h, time 3 day
[1] = test system: Mycolicibacterium smegmatis; assay: Antimicrobial activity against Mycobacterium smegmatis assessed as bacterial growth inhibition measured after 3 days by multimode plate reader analysis
Procedure, shortened: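 MIC99 in M. smegmatis broth. Compounds serially diluted in Middlebrook media, then diluted 1:1 with M. smegmatis in Middlebrook (final 25 μg/mL to 0.012 μg/mL). Plates grown 72 h at 37 °C, 225 rpm; growth read as A600.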

[2] = test system: Mycolicibacterium smegmatis; assay: Antimicrobial activity against Mycobacterium smegmatis assessed as bacterial growth inhibition preincubated with PLE for 1 hr measured after 3 days by multimode plate reader analysis
Procedure, shortened: (§1)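 MIC99 in M. smegmatis with esterase pretreatment. The highest-concentration sample (50 μg/mL) was preincubated 1 h at RT with pig liver esterase (0.1 mg/mL), alone or with PMSF (1 mM), before serial dilution and 1:1 mixing with M. smegmatis in Middlebrook (final 25 to 0.012 μg/mL). Growth read as A600 after 72 h at 37 °C, 225 rpm.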

[3] = test system: Mycolicibacterium smegmatis; assay: Antimicrobial activity against Mycobacterium smegmatis assessed as bacterial growth inhibition preincubated with PLE and PMSF for 1 hr measured after 3 days by multimode plate reader analysis; procedure, shortened: as §1

Structure (SMILES)	MIC99 [1]	MIC99 [2]	MIC99 [3]
CC[C@@H](COC(=O)C1(C)CC1)NCCN[C@@H](CC)COC(=O)C1(C)CC1.Cl.Cl	13 µg/mL	0.78 µg/mL	25 µg/mL
CCC(CC)C(=O)OC[C@H](CC)NCCN[C@@H](CC)COC(=O)C(CC)CC.Cl.Cl	1.6 µg/mL	0.2 µg/mL	0.78 µg/mL
CC[C@@H](COC(=O)C1CCC1)NCCN[C@@H](CC)COC(=O)C1CCC1.Cl.Cl	3.1 µg/mL	0.39 µg/mL	6.2 µg/mL
CC[C@@H](COC(=O)C1CCCC1)NCCN[C@@H](CC)COC(=O)C1CCCC1.Cl.Cl	6.3 µg/mL	0.098 µg/mL	1.6 µg/mL
CC[C@@H](COC(=O)CC(C)C)NCCN[C@@H](CC)COC(=O)CC(C)C.Cl.Cl	6.3 µg/mL	0.2 µg/mL	0.39 µg/mL
CC[C@@H](COC(=O)C(C)C)NCCN[C@@H](CC)COC(=O)C(C)C.Cl.Cl	6.3 µg/mL	0.39 µg/mL	6.3 µg/mL
CCC(=O)OC[C@H](CC)NCCN[C@@H](CC)COC(=O)CC.Cl.Cl	0.78 µg/mL	0.78 µg/mL	0.78 µg/mL
CC[C@@H](COC(=O)C(C)(C)C)NCCN[C@@H](CC)COC(=O)C(C)(C)C.Cl.Cl	6.3 µg/mL	0.78 µg/mL	6.3 µg/mL
CC[C@@H](CO)NCCN[C@@H](CC)CO.Cl.Cl [ETHAMBUTOL HYDROCHLORIDE]	0.098 µg/mL	0.098 µg/mL	0.098 µg/mL
